A selection: hits, their analogues and other compounds. The true share with any hit is near 3.7%.
PKD1 inh – blocks activity of human protein kinase D1. PKD1 kinase fluorescence polarization assay. Q15139. inhibition, % (concentration not given with the values). 0.056% of 200,000 active; in the data active = inhibition above about 50%
ROMK primary – modulators of human ROMK potassium channel; B-score at 10 µM; Tet-inducible ROMK, thallium flux fluorescence; actives lie on both sides; 2% of 130,000 active; P48048;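 active = signal ratio slope over the read window, or its plate-corrected B-score, at least 3 SD from the plate mean, either direction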;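 also: B-score of the F/F0 ratio slope over 7 to 12 s after thallium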
Cl transport mod – KCC2 (human) Cl- transport modulation; Q9H2X9; KCC2 cells, thallium flux FluoZin-2 fluorescence; B-score of Tl+ flux slope (higher = more flux/activation; lower = inhibition) at 10 µM; 2.2% of 190,000 active; AID 1456;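 active = thallium flux slope and its plate-corrected score both differing from the plate sample mean at a set confidence after two filtering rounds, in either direction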;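 also: slope of fluorescence scaled to starting intensity during 10 to 20 s after thallium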
Mdm2 ligase inh – blocks human Mdm2 ubiquitin ligase activity. Q00987. cell-based MDM2 ubiquitination luciferase reporter, 2 h; 0 = plate control, 100 = twice control, blank-subtracted. signal enhancement, % at 5 µM. 0.11% of 210,000 active. AID 1230;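 active = signal enhancement of 30% or more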;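 also: luminescence tracks abundance of the self-degrading MDM2-luciferase fusion protein; higher signal means inhibition of MDM2 E3 ligase activity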
Target sequence (Q00987 whole entry, looked up, the tested form may be a part): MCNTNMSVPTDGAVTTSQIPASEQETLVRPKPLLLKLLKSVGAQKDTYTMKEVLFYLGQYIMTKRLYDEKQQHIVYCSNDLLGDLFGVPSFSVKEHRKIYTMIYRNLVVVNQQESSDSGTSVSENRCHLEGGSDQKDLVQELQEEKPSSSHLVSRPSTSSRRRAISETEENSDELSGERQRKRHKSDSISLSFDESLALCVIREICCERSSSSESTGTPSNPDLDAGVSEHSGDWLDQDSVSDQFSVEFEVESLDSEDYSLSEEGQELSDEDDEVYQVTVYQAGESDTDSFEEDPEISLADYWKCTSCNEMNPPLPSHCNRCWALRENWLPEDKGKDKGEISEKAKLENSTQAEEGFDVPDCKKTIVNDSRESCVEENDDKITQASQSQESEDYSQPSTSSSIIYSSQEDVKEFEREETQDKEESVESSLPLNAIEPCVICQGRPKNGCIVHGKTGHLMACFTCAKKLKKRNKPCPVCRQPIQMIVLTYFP
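Material: Stable MDM2–luciferase fusion reporter cells | Amount: 2000 cells seeded into each well | Dosing: One concentration, 5 µM, with 0.2% DMSO | Incubation: 4 h cell settling then 2 h compound exposure, 37 °C | Measured by: Luciferase luminescence | Read-out basis: % enhancement relative to plate controls after blank subtraction | Benchmarks: Control and blank well means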
m-calpain inh – inhibitors of pig calpain II; inhibition, % at 16 µM; purified calpain II, fluorogenic peptide substrate, 30 min; 0.37% of 220,000 active; AID 1236;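 active = inhibition above about 50%, limit read from the data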
Arbovirus inh – antivirals against arbovirus infection; arbovirus infection cell-based antiviral screen; inhibition, % at 10 µM; 0.37% of 200,000 active; AID 1251; in the data active = inhibition above about 30%
The depositor's hits bear a star; i = inactive; / = not tested or not shown.

SMILES	PKD1 inh	ROMK primary	Cl transport mod	Mdm2 ligase inh	m-calpain inh	Arbovirus inh
C[C@@H]1CN=C2N(CCNC(=O)CCC3CCCCC3)[C@H](Cc3ccc(O)cc3)CN21	8	/	0.89	/	6	1
COc1ccc(C(=O)CSc2nnc(CN3CCCCC3)n2-c2ccc(Cl)cc2)cc1OC	6	-0.66	-0.74	6	-73	-7
O=c1c(C/C=C/c2ccccc2)c(O)ccn1Cc1ccc(Cl)cc1Cl	2	1.2	-0.0081	20	-17	13
COc1ccc(CNC(=O)C2CCN(S(=O)(=O)c3ccc(-c4nn[nH]n4)cc3)CC2)cc1	-20	0.34	0.17	1	51*	2
C=CCNC(=S)N/N=C/c1cccc([N+](=O)[O-])c1	-2	-1.2	1.2	-10	64*	0
O=C(c1ccco1)N1CCN(C(=O)c2ccc(COc3ccc4c(c3)CCC4)o2)CC1	1	/	-0.85	/	-13	-15
Cc1cccc(C(=O)NC(=S)NNC(=O)c2cccs2)c1	-12	/	34*	6	8	-17
Cc1sc2ncnc(SCc3ccc(C(=O)O)cc3)c2c1C	1	-0.091	1.4	-2	-8	7
Cc1ccccc1C(=O)NC(=S)Nc1ccccc1C(=O)O	-11	-0.033	-0.51	-5	1	9
COc1ccc([N+](=O)[O-])cc1N(CC(=O)N1CCCC1)S(C)(=O)=O	-6	0.38	0.56	-7	-12	3
CC(=O)Nc1ccc(-c2csc(NC(=O)c3ccc(C)o3)n2)cc1	1	-0.19	-0.46	-15	-5	39*
Cc1ccccc1N=Nc1ccc(O)c2ncccc12	5	0.56	41*	17	-6	-23
COCCOC(=O)C1=C(C)NC(=O)NC1c1ccc(-c2cc(Cl)ccc2Cl)o1 (stereo unspecified)	-3	-0.54	0.34	-88	-2	-9
O=C(O)CCCCCCCCCCP(=O)(c1ccccc1)c1ccccc1	/	0.018	0.23	3	-15	/
COc1ccc(Cn2c(S(=O)(=O)CC(N)=O)nc3ccccc32)cc1[N+](=O)[O-]	2	0.31	0.65	-13	8	7
CCn1c(C)nc2cc(C(=O)NNC(=S)NC(=O)c3ccccc3)ccc21	2	-0.02	-0.56	-8	-31	6
CC(=O)c1c(N2CCCC2)[nH]c(-c2ccccc2)nc1=S	-3	4.8*	33*	-13	50	6
Fc1ccccc1N1CCN(C(c2cccs2)c2nnnn2CCc2ccccc2)CC1 (stereo unspecified)	-6	/	-1.2	-4	55*	-7
Cc1ccc2nsnc2c1NC(=S)NC(=O)c1ccco1	10	0.53	9.3*	-4	1	-3
CC(C)(C)c1ccc(C(=O)NC(=S)NNC(=O)c2cccs2)cc1	7	9.1*	57*	-19	-12	-36
CCCCN=C(C)c1c(O)c2ccccc2oc1=O	-5	-1.3	0.17	-9	73*	0
C=C(C)CNC(=S)N/N=C(\C)c1ccc(Cl)s1	8	/	13*	1	4	-3
O=C(c1cc2ccccc2oc1=O)N(Cc1ccco1)C1CCS(=O)(=O)C1 (stereo unspecified)	-2	-0.62	-4.7*	-31	-12	5
O=S(=O)(c1cc(F)cc(F)c1)N1CCN(c2ncccn2)CC1	-6	-0.67	/	-15	2	8
CCN(CC(=O)Nc1cc(Cl)ccc1OC)CC(=O)NC1CCS(=O)(=O)C1 (stereo unspecified)	/	/	/	/	-3	/
SMILES	PKD1 inh	ROMK primary	Cl transport mod	Mdm2 ligase inh	m-calpain inh	Arbovirus inh
CN(C)c1ccc(NC(=O)CSc2nc3ccccc3c(=O)n2C2CCCCC2)cc1	-2	/	3.4	-9	-19	8
c1ccc(C2=NN(c3ccccc3)CC2)cc1	/	/	-0.42	-8	-50	/
Cc1ccc(N/N=C2\CCS(=O)(=O)c3sccc32)cc1	10	-0.19	-0.62	-15	54*	-26
COc1ccc(C2=Nn3c(nnc3-c3ccncc3)SC2)cc1OC	-5	-0.45	-0.58	-24	12	49*
CN1C(=O)S/C(=C/c2ccccc2OCc2ccc(C(=O)O)cc2)C1=O	6	-2.7*	-4.3*	-13	9	4
COc1cc(CC(=O)Nc2ccc(S(=O)(=O)NC3=NCCCCC3)cc2)cc(OC)c1OC	-8	0.3	-0.16	2	-28	5
CCN(CC)c1ccc(C(=O)NC(=S)N2CCN(Cc3ccc4c(c3)OCO4)CC2)cc1	3	-3.3*	17*	/	-21	3
O=C(c1cc(Sc2ccc(Cl)cc2)nc2ccccc12)N1CCN(c2ccccn2)CC1	0	0.06	-0.48	-16	38	-3
